Data published in ChEMBL document CHEMBL1828568, “Novel imaging agents for β-amyloid plaque based on the N-benzoylindole core” (Bioorg Med Chem Lett, 2011).

Assay: Displacement of [125I]TZDM from amyloid beta (1 to 40) aggregates after 2 hrs by gamma counting
Method in brief: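 Competition binding against [125I]TZDM as radiolabeled standard, using Aβ1–40 aggregates; run in triplicate, results as mean ± SD.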

Ki | Structure (SMILES)
36.4 nM | O=C(/C=C/c1ccccc1)n1ccc2cc(Cl)ccc21
103 nM | COc1ccc(/C=C/C(=O)n2ccc3cc(C)ccc32)cc1
